This is a sample that favours compounds with a hit; in the whole collection about 1.9% have one here.
M4 ag – CHRM4 agonism in calcium assay | P08173 | CHO-K1 hM4/Gqi5, Fluo-8 calcium fluorescence; vehicle 0%, full acetylcholine response 100% | activation, % at 3 µM | hit rate 0.14% among 360,000 | AID 624127;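 active = activation above the run mean over all test wells plus 3 SD, cut at about 32% in these data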;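 also: peak over basal fluorescence ratio per well then scaled between controls; 0% = DMSO wells and 100% = acetylcholine at EC100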
Target sequence (P08173 whole entry, looked up): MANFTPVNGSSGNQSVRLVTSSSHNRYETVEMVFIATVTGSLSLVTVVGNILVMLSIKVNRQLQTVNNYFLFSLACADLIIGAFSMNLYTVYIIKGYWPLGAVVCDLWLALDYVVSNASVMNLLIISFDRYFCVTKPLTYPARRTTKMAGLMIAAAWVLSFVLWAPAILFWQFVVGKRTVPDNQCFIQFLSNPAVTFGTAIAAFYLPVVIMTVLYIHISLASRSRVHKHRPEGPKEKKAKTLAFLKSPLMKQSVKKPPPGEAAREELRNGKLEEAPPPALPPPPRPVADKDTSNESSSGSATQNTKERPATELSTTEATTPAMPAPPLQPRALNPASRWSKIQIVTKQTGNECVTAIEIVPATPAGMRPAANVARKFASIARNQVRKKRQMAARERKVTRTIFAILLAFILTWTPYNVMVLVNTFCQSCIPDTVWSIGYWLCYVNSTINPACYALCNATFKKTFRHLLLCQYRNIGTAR
M5 PAM – potentiates acetylcholine response at human M5 receptor; P08912; CHO-K1 hM5, Fluo-8 calcium, ACh EC20 PAM; 0% = ACh EC20, 100% = ACh EC100; activation, % at 3 µM; hit rate 0.3% among 360,000; AID 624038;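 active = activation above the run cutoff, the mean activation of all test compounds plus 3 SD, cut at about 18% in these data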
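Replicates: One well per compound, no replicates | System: Human M5 receptor in CHO-K1 cells | Benchmarks: Low control EC20 acetylcholine (0%), high control EC100 acetylcholine (100%) | Probe or stimulus: Acetylcholine, EC20 level | Times: Fluo-8 loading 80 min at 37 °C plus 30 min room temperature | Signal: Intracellular calcium via Fluo-8 fluorescence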
M4 PAM – positive allosteric modulators of human muscarinic M4 receptor; CHO-K1 hM4/Gqi5, Fluo-8 calcium fluorescence, ACh EC20; 0% = ACh EC20, 100% = maximal ACh; P08173; hit rate 0.4% among 360,000; activation, % at 3 µM; AID 624126;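 active = activation above its plate's cutoff, the mean activation of sample wells plus 3 SD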
CHRM5 antagonist – blocks acetylcholine activation of human M5 receptor; hit rate 0.59% among 360,000; CHO-hM5 cells, Fluo-8 calcium fluorescence, ACh EC80; P08912; inhibition, % at 3 µM;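 active = inhibition above a per-plate cutoff, the mean of that plate's test compounds plus 3 SD, cut at about 27% in these data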;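 also: 0% = acetylcholine EC80 with DMSO and 100% = DMSO without agonist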
CHRM5 agonist – agonists of human muscarinic M5 receptor (CHRM5); hit rate 0.19% among 360,000; AID 624037; CHO-K1 hM5 cells, Fluo-8 calcium fluorescence; 0% DMSO wells, 100% maximal acetylcholine response; activation, % at 3 µM; P08912;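 active = activation above the run's mean over test compounds plus 3 SD, cut at about 23% in these data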;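 also: signal is peak over basal fluorescence ratio across the kinetic read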
CHRM4 antagonist – CHRM4 antagonism in calcium assay | P08173 | CHO-hM4 cells, ACh EC80, Fluo-8 calcium fluorescence | inhibition, % at 3 µM | hit rate 0.73% among 360,000;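 active = inhibition above its plate's cutoff, the mean inhibition of sample wells plus 3 SD, cut at about 27% in these data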;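 also: 0% = acetylcholine EC80 with DMSO and 100% = DMSO without agonist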
* = called active by the depositor.

SMILES | M4 ag | M5 PAM | M4 PAM | CHRM5 antagonist | CHRM5 agonist | CHRM4 antagonist
CCOc1cccc(-c2c(C(=O)N/N=C/c3cccnc3)nnn2-c2nonc2N)c1 | 5 | 3 | 7 | -6 | 3 | -2
Cc1ccc(Nc2c(-c3ccc(N4CCOCC4)cc3)nc3cnccn23)cc1 | 0 | 19* | 11 | -12 | 7 | 10
CC[N+](C)(CC)CCC(c1ccccc1)C1CCCCC1 (stereo not drawn) | 0 | -32 | -15 | 99* | -26 | 97*
O=S(=O)(NC1CCCC1)c1ccc(S(=O)(=O)N2CCc3ccccc32)cc1 | 22 | -15 | -16 | 29* | 8 | 29*
COc1ccc(NC(=O)CSc2ncnc3c2cnn3Cc2ccccc2)cc1OC | 5 | -11 | 14 | 13 | 0 | 29*
COc1cccc(/C=N/Nc2snc(SC)c2C#N)c1O | 35* | -14 | -12 | 17 | 21 | 10
O=C(Nc1ccc(S(=O)(=O)N2CCCCC2)cc1)c1ccc(CN2CCc3ccccc3C2)cc1 | 8 | -12 | -16 | 16 | -4 | 40*
Cc1cc(C)n(-c2ncc3c(n2)N(CCO)CCOC3=O)n1 | 7 | -11 | -5 | 20 | -3 | 4
O=C(CCl)N1c2ccccc2Oc2ccc3ccccc3c21 | 48* | -10 | -12 | 23 | 38* | 32*
CCn1c(CNC(=O)COc2ccc(C(C)C)cc2)nnc1SCC(=O)Nc1ccccc1C(C)C | 9 | -9 | -13 | 28* | 4 | 2
CN(CC#CC(O)(c1ccccc1)c1ccccc1)C(C)(C)C | 1 | -35 | -16 | 77* | -20 | 92*
O=C(Nc1nc2ccsc2c(=O)s1)c1ccc(F)cc1Cl | 1 | 21* | 2 | -7 | 3 | -4
O=C1NC(=Nc2ccccc2Cl)S/C1=C\c1cc([N+](=O)[O-])ccc1O | 9 | -3 | -12 | 12 | 32* | -6
Cc1c(NC(=O)CN2C(=O)NC(C)(c3ccc(Cl)cc3)C2=O)c(=O)n(-c2ccccc2)n1C (stereo not drawn) | 0 | 3 | -6 | 5 | 1 | 17
O=C(NC(NNc1ccc([N+](=O)[O-])cc1)(C(F)(F)F)C(F)(F)F)c1ccccc1Cl | 4 | -12 | -11 | 10 | 0 | 6
Cc1cc2cc(CNC(=O)c3ccc(S(=O)(=O)N4CCOCC4)cc3)ccc2n1C | 2 | -7 | -16 | 2 | -2 | 39*
CN(C)S(=O)(=O)c1ccc(-c2csc(N/N=C/c3ccc(O)cc3)n2)cc1 | 19 | -14 | -25 | 24 | -1 | 29*
C/C(=N/NC(=O)Nc1ccccc1)c1ccc(C)cc1 | 1 | -3 | 7 | 13 | -3 | -5
O=C(COC(=O)COc1cccc(C(F)(F)F)c1)NC(=O)NC1CCCCC1 | 2 | -11 | 4 | 14 | -7 | 5
CCOCCc1nnc(NC(=O)Cc2c(F)cccc2Cl)s1 | -1 | 5 | 19* | 2 | -2 | -13
CC(=O)c1ccc(Nc2ccc(-c3ccccc3C)nn2)cc1 | 7 | -6 | -5 | -6 | -1 | -6
N#Cc1c(C(F)(F)F)cc(-c2ccco2)nc1SCc1ccccn1 | 56* | -11 | -8 | 27 | 12 | 21
CNC(=S)NC12CC3CC(CC(C3)C1)C2 | 1 | -10 | -7 | -5 | -5 | 2
COc1ccc(CC(=O)N/N=C(\C)CC(=O)NCc2ccco2)cc1OC | 3 | 4 | -10 | 2 | -1 | -6
Cc1ccccc1C(OCCN(C)C)c1ccccc1 (stereo not drawn) | 2 | -19 | -18 | 92* | -1 | 62*
SMILES | M4 ag | M5 PAM | M4 PAM | CHRM5 antagonist | CHRM5 agonist | CHRM4 antagonist
CC(C)Cn1c(N)c(C(=O)COC(=O)/C=C/c2ccccc2)c(=O)n(C)c1=O | 20 | -18 | -6 | 18 | 10 | 13
O=C(NCC1CCN(Cc2cccc(Cl)c2)CC1)C1CCCN(c2ncnc3c2nc2n3CCCCC2)C1 (stereo not drawn) | 8 | -14 | -12 | 13 | -9 | 36*
COc1ccc(OCCNC(=O)C2(C)CCN2Cc2ccc(SC)cc2)cc1 (stereo not drawn) | 9 | -3 | -8 | 2 | -2 | 9
O=C(Oc1ccc(Br)cc1C(=S)N1CCCC1)c1ccccc1Cl | 0 | 20* | 6 | -17 | -7 | 2
CCOC(=O)CCNC(=O)N1CCCC(N(C)CCc2ccc(OC)c(OC)c2)C1 (stereo not drawn) | 1 | 13 | 9 | -5 | -1 | -5
O=C(OCc1ccccc1)/C(=C/c1ccc(Cl)cc1)NC(=O)c1ccccc1Cl | 1 | 5 | 21 | 16 | 2 | 9
CCC(=O)c1ccc(OCC(=O)Nc2cccc(S(=O)(=O)N3CCCCCC3)c2)cc1 | 26 | -31 | -13 | 29* | 5 | 25
CC(C)c1ccc(CN2CCC(Oc3ccc(C(=O)N4CCCC4)cc3)CC2)cc1 | 5 | -11 | -14 | 30* | -7 | 31*
CC(NC(=O)c1ccco1)c1nc(-c2ccccc2Cl)no1 (stereo not drawn) | 1 | 7 | -3 | -9 | -1 | -2
COc1ccc(C)cc1N(CC(=O)Nc1cccnc1)S(=O)(=O)c1ccccc1 | 14 | -18 | -7 | 29* | 2 | 4
O=C1CSC(c2ccccc2)N1c1ccc([N+](=O)[O-])cc1 (stereo not drawn) | 0 | -15 | -14 | 19 | -22 | 33*
COCCNC(=O)c1cccc(OC2CCN(Cc3ccc(C(C)C)cc3)CC2)c1 | 3 | -33 | -17 | 12 | -20 | 20
COc1ccc(NC(=O)CSCC(=O)N(C)CC(=O)Nc2cccc3ccccc23)cc1 | 3 | -3 | -6 | 0 | -1 | -16
Cc1cccc(/C=N/n2c(C)cc(C)c(C#N)c2=O)c1 | 2 | 5 | 41* | -1 | -1 | 26
CCOC(=O)/C=c1\s/c(=C\c2ccc(-c3ccccc3)cc2)c(=O)n1CC(=O)NCc1ccc2c(c1)OCO2 | 0 | 16 | 14 | -15 | 2 | -2
C/C(=N\OCc1ccc(C#N)cc1)c1ccccc1 | 0 | -1 | 6 | 3 | -7 | -12
Cc1[nH]c2ccccc2c1C1=CC(=O)C=CC1=O | 6 | 0 | -8 | 14 | -2 | 45*
Cc1sc(N/N=C/c2cccs2)nc1-c1ccccc1 | 0 | -2 | 0 | 4 | -1 | -2
CCC(c1ccccc1)c1noc(CCN(CC)CC)n1 (stereo not drawn) | 1 | -19 | -14 | 59* | -3 | 59*
